We go through 21 compounds from ChEMBL document CHEMBL4000142, “Probing the carboxyester side chain in controlled deactivation (-)-δ(8)-tetrahydrocannabinols” (J Med Chem, 2015).

A short description of data set [1]: Metabolic stability in mouse plasma assessed as esterase-mediated compound hydrolysis by measuring compound half life by HPLC analysis. The class given is ADME. Conditions: […]. The method, boiled down: (§1)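 Compounds at 200 μM in mouse plasma, 37 °C, shaken at 100 rpm. Samples taken over time, diluted 1:4 in acetonitrile and centrifuged. Supernatant analysed by C18 reverse-phase HPLC with an acetonitrile/acidified water gradient and UV detection (204 and 230 nm). Half-life from exponential decay fit.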

Data set [2] has as its target T1, Cannabinoid receptor 1 (Rattus norvegicus, UniProt P20272). The data set can be described thus: Agonist activity at CB1 receptor in rat brain membranes assessed as reduction in forskolin-stimulated cAMP level measured from 3 data points after 30 mins. The data set is classed as functional, cell membranes, Membrane.
For data set [3], the target named is T1, Cannabinoid receptor 1. The data set can be described thus: Displacement of [3H]CP-55,940 from CB1 receptor in rat brain membranes by scintillation counting method. The data set is classed as cell membranes, Membrane. An outline of the steps: (§2)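 Competition binding against [3H]CP-55,940. Membranes from rat brain (CB1) or from HEK293 cells expressing mouse or human CB2. IC50 from nonlinear regression, converted to Ki. Each experiment run in triplicate; Ki is the mean of three independent experiments.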
Background: Displacement assays read how much labelled ligand stays bound in the presence of the test substance.

Data set [4] deals with Cannabinoid receptor 2 (Homo sapiens, UniProt P34972). The data set can be described thus: Displacement of [3H]CP-55,940 from human CB2 receptor expressed in HEK293 cells by scintillation counting method. The class given is cell-based. An outline of the steps:
as §2

Data set [5] concerns the target Cannabinoid receptor 2 (Mus musculus, UniProt P47936). Description: Displacement of [3H]CP-55,940 from mouse CB2 receptor expressed in HEK293 cells by scintillation counting method. The class given is cell-based. An outline of the steps: as §2
Data set [6] has as its target T1, Cannabinoid receptor 1. Description: Agonist activity at CB1 receptor in rat brain membranes assessed as reduction in forskolin-stimulated cAMP level measured from 8 data points after 30 mins. The class given is functional, cell membranes, Membrane.
Data set [7] has as its target Cannabinoid receptor 1 (Rattus norvegicus) (UniProt P20272). The data set can be described thus: Agonist activity at CB1 receptor in rat brain membranes assessed as reduction in forskolin-stimulated cAMP level after 30 mins relative to CP-55,940. The data set is classed as functional, cell membranes. Conditions: Membrane. In general terms: Changes in cAMP serve as a functional read-out for many G protein-coupled receptors.

Data set [8] has as its system Rattus norvegicus. Description: Hypothermic activity in sc dosed Sprague-Dawley rat measured over 6 hrs post dose. The data set is classed as functional.
The test system of data set [9] is Rattus norvegicus. The data set can be described thus: Hypothermic activity in sc dosed Sprague-Dawley rat assessed as reduction in body temperature at 0.1 mg/kg, sc measured over 6 hrs post dose relative to baseline. The data set is classed as functional, organism-based.
The test system of data set [10] is Rattus norvegicus. Description: Hypothermic activity in sc dosed Sprague-Dawley rat assessed as reduction in body temperature at 0.03 mg/kg, sc measured after 3 hrs post dose relative to baseline. The data set is classed as functional, organism-based.
Data set [11] has as its system Rattus norvegicus. Description: Hypothermic activity in sc dosed Sprague-Dawley rat assessed as reduction in body temperature at 0.03 mg/kg, sc measured after 6 hrs post dose relative to baseline. The data set is classed as functional, organism-based.
A short description of data set [12]: Metabolic stability in mouse plasma assessed as esterase-mediated compound hydrolysis measured within 5 hrs by HPLC analysis. The settings on record: […]. The class given is ADME. An outline of the steps: as §1
For data set [13], the system named is Rattus norvegicus. The data set can be described thus: Hypothermic activity in sc dosed Sprague-Dawley rat assessed as reduction in body temperature at 0.3 mg/kg, sc measured after 12 hrs post dose relative to baseline. The class given is functional, organism-based.

Activity calls are given as the source filed them. No cut-off for these calls is given here.

Chain of Cannabinoid receptor 2 (Homo sapiens, UniProt P34972) (P34972 whole entry): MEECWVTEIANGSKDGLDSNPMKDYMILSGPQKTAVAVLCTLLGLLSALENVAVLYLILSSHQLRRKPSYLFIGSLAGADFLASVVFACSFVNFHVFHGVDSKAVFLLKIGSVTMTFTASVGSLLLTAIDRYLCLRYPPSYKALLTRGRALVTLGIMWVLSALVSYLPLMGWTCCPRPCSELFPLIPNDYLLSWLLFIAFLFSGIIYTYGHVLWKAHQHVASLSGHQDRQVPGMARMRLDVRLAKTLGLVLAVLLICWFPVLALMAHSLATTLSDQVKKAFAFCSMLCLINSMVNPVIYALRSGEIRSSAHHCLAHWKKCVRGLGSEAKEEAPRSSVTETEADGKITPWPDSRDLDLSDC
T1 sequence (P20272 whole entry): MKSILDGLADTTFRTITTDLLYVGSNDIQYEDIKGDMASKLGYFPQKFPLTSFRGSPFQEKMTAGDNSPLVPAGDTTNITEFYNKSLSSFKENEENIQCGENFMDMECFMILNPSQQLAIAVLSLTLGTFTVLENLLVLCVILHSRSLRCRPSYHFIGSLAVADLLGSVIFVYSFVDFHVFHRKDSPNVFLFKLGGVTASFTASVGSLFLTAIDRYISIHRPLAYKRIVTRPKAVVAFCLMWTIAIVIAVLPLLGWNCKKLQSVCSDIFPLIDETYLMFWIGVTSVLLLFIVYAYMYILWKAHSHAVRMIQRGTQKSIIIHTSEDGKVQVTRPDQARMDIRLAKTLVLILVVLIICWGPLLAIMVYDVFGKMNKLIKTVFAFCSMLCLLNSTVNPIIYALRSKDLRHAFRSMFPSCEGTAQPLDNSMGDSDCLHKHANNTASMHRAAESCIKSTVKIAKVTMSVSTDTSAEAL
Chain of Cannabinoid receptor 2 (Mus musculus, UniProt P47936) (P47936 whole entry): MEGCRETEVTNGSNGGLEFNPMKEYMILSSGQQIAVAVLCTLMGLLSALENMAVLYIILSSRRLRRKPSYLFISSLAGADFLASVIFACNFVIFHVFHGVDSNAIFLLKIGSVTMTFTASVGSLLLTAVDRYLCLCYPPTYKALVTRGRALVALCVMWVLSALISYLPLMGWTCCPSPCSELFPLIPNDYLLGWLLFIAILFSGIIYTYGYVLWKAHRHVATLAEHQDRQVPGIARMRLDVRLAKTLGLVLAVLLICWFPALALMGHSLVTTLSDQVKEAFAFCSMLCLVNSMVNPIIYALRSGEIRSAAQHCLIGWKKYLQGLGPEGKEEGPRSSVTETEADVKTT
Chain of Cannabinoid receptor 1 (Rattus norvegicus) (P20272 whole entry): as the sequence (P20272 whole entry) above

As usually defined, the EC50 is the midpoint of the concentration-response curve. `CC1=CC[C@@H]2[C@@H](C1)c1c(O)cc(CC(=O)OCCCCC#N)cc1OC2(C)C`: the t1/2 in data set [1] was 3.2 min. For the same compound, at Cannabinoid receptor 1 [2], the EC50 was in the range of 10 to 100 nM.
What is called Ki is a dissociation constant, usually derived from enzyme kinetics or from competition with a known ligand. Low values mean higher affinity, high ones lower affinity. With `CC1=CC[C@@H]2[C@@H](C1)c1c(O)cc(C(C)(C)C(=O)OCCBr)cc1OC2(C)C`, the Ki worked out at 7.7 nM at Cannabinoid receptor 1 [3] and 2.9 nM on Cannabinoid receptor 2 [4].
A word on the Emax: it is the maximal effect, on the per cent scale that the assay sets. A word on the ED50: it is the dose that gives a 50% effect, or the effect in half of the subjects. A higher ED50 goes with a need for a large dose. `CC1=CC[C@@H]2[C@@H](C1)c1c(O)cc(C(C)(C)C(=O)OCCCC#N)cc1OC2(C)C`: affinity on Cannabinoid receptor 2 [5] was put at a Ki of 0.8 nM. In data set [1], the t1/2 is reported as 46.5 min. In addition, the EC50 on Cannabinoid receptor 1 [2] was less than 1 nM; on Cannabinoid receptor 1 [6], 0.9 nM. The Emax in data set [7] amounted to 89%. For the same compound, in the data set on Rattus norvegicus [8], the Activity entry is “Dose-dependent effect”. In the data set on Rattus norvegicus [8], the ED50 came to 0.034 mg/kg. The deltaT is less than 4.5 °C in the data set on Rattus norvegicus [9] and 2 °C in the data set with Rattus norvegicus [10]. Further, the result in the data set with Rattus norvegicus [11] was inactive.
As to `CC1=CC[C@@H]2[C@@H](C1)c1c(O)cc(CC(=O)OCCCCBr)cc1OC2(C)C`, in data set [1], the t1/2 is 1.7 min.
For `CC1=CC[C@@H]2[C@@H](C1)c1c(O)cc(C(C)(C)C(=O)OCCCCCBr)cc1OC2(C)C`, the Ki at Cannabinoid receptor 1 [3] was determined as 1.2 nM; on Cannabinoid receptor 2 [5] it was 1.1 nM; at Cannabinoid receptor 2 [4], 0.6 nM.
Turning to `CC1=CC[C@@H]2[C@@H](C1)c1c(O)cc(C3(C(=O)OCCCCC#N)CCC3)cc1OC2(C)C`, the t1/2 in data set [1] worked out at 115 min. Besides, the EC50 at Cannabinoid receptor 1 [2] lay within 1 to 10 nM.
In turn, `CC1=CC[C@@H]2[C@@H](C1)c1c(O)cc(C(C)(C)C(=O)OCCCBr)cc1OC2(C)C` came in with a Ki on Cannabinoid receptor 2 [4] of 0.7 nM.
For `CC1=CC[C@@H]2[C@@H](C1)c1c(O)cc(C(C)(C)CO)cc1OC2(C)C`, the Ki on Cannabinoid receptor 2 [5] and at Cannabinoid receptor 2 [4] was greater than 10000 nM each time.
Consider `CC1=CC[C@@H]2[C@@H](C1)c1c(O)cc(C(C)(C)C(=O)OCCCCC#N)cc1OC2(C)C`, for which the Ki stood at 0.1 nM at Cannabinoid receptor 2 [5] and 0.9 nM on Cannabinoid receptor 2 [4]. The t1/2 in data set [1] is recorded as 40.4 min. Further, the EC50 on Cannabinoid receptor 1 [2] was in the range of 1 to 10 nM.
Regarding `CC1=CC[C@@H]2[C@@H](C1)c1c(O)cc(C(C)(C)C(=O)OCCCCn3ccnc3)cc1OC2(C)C`, the Ki at Cannabinoid receptor 2 [5] was found to be 8.2 nM; on Cannabinoid receptor 2 [4], 7.7 nM. For the same compound, the t1/2 in data set [1] is 392 min.
In the case of `CC1=CC[C@@H]2[C@@H](C1)c1c(O)cc(C(C)(C)C(=O)OCCCn3ccnc3)cc1OC2(C)C`, the Ki at Cannabinoid receptor 2 [5] amounted to 2.1 nM; on Cannabinoid receptor 2 [4] it was 1.3 nM. The t1/2 in [1] was found to be 271 min. The EC50 on Cannabinoid receptor 1 [2] lay in the range of 1 to 10 nM.
In the case of `CCCCOC(=O)Cc1cc(O)c2c(c1)OC(C)(C)[C@@H]1CC=C(C)C[C@@H]21`, the t1/2 in [1] stood at 0.7 min.
On to `CC1=CC[C@@H]2[C@@H](C1)c1c(O)cc(C(C)(C)C(=O)OCCCCBr)cc1OC2(C)C`, for which the results for the Ki on Cannabinoid receptor 1 [3], on Cannabinoid receptor 2 [5] and at Cannabinoid receptor 2 [4] were 1.2 nM, 0.9 nM and 0.8 nM, respectively. Also, in data set [1], the t1/2 was found to be 12.9 min.
With `CC1=CC[C@@H]2[C@@H](C1)c1c(O)cc(C3(C(=O)OCCCCBr)CCC3)cc1OC2(C)C`, in data set [1], the t1/2 amounted to 47.9 min.
As for `CCOC(=O)C(C)(C)c1cc(O)c2c(c1)OC(C)(C)[C@@H]1CC=C(C)C[C@@H]21`, the half-maximal effective concentration (EC50) at Cannabinoid receptor 1 [2] fell in the range of 1 to 10 nM.
For the compound `CCCCCNC(=O)C(C)(C)c1cc(O)c2c(c1)OC(C)(C)[C@@H]1CC=C(C)C[C@@H]21`, the EC50 at Cannabinoid receptor 1 [2] was 1 to 10 nM. In data set [12], the Stability entry is recorded as “Stable”.
For the compound `CCCSC(=O)C(C)(C)c1cc(O)c2c(c1)OC(C)(C)[C@@H]1CC=C(C)C[C@@H]21`, the Ki is 0.5 nM on Cannabinoid receptor 1 [3], 0.8 nM on Cannabinoid receptor 2 [5] and 0.7 nM on Cannabinoid receptor 2 [4]. Besides, the t1/2 in [1] is 312 min.
Consider `COC(=O)C(C)(C)c1cc(O)c2c(c1)OC(C)(C)[C@@H]1CC=C(C)C[C@@H]21`, for which the Ki is 36.9 nM at Cannabinoid receptor 2 [5] and 34.5 nM at Cannabinoid receptor 2 [4].
Consider `CCCCC(=O)OCC(C)(C)c1cc(O)c2c(c1)OC(C)(C)[C@@H]1CC=C(C)C[C@@H]21`, for which the Ki at Cannabinoid receptor 1 [3] was 0.5 nM; on Cannabinoid receptor 2 [5] it was 1.2 nM; on Cannabinoid receptor 2 [4], 1 nM. In addition, the t1/2 in data set [1] is listed as 9.5 min.
For the compound `CCCCOC(=O)C1(c2cc(O)c3c(c2)OC(C)(C)[C@@H]2CC=C(C)C[C@@H]32)CCC1`, the t1/2 in data set [1] amounted to 36.3 min. The EC50 on Cannabinoid receptor 1 [2] is less than 1 nM.
Take `CCCCOC(=O)C(C)(C)c1cc(O)c2c(c1)OC(C)(C)[C@@H]1CC=C(C)C[C@@H]21`: in data set [1], the t1/2 is listed as 12.4 min. Moreover, the EC50 at Cannabinoid receptor 1 [2] was less than 1 nM. In the data set with Rattus norvegicus [8], this compound yielded an ED50 of 0.37 mg/kg. For the same compound, the result in the data set on Rattus norvegicus [13] was Active.
